pIC50: −log10 of the molar value. “Also recorded” adds a separate entry of the source.
What was measured:
[1] = target: BrdT(1) (Homo sapiens, UniProt Q58F21); experiment: Fluorescence anisotropy competition assay with BI-BODIPY tracer; assay type: binding
[2] = target: T1, Brd4(1) (Homo sapiens, UniProt O60885); experiment: as above; assay type: binding
[3] = tested on: p21Cip1; experiment: Western blot of p21Cip1 levels; assay type: cell-based; settings: MM1.S cells, 6 h
Method in brief: (§1)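 MM1.S cells were grown in RPMI-1640 with 10% FBS at 37 °C, 5% CO2, seeded at 1 × 10^6 per well and exposed to increasing inhibitor concentrations for 6 h. Cells were pelleted (300 g, 5 min) and lysed at 4 °C with protease/phosphatase inhibitors plus 5 mM EDTA. Protein was quantified, run on 10 or 12.5% SDS-PAGE, transferred and probed with c-MYC or p21Cip1 antibodies, with chemiluminescent detection.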

[4] = target: T1, Brd4(1); experiment: AlphaScreen competition against biotinylated compound 2; assay type: binding; settings: for Hill slope: alpha-screen competition
[5] = target: 5FW-Brd4(1) (Homo sapiens, UniProt O60885); experiment: PrOF NMR titration; assay type: binding
Method in brief: (§2)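 19F NMR at 500 MHz with cryoprobe, 40–50 μM 5FW-labelled bromodomain in 50 mM Tris, 100 mM NaCl, pH 7.4, 5% D2O (BrdT samples also 3 mM DTT). Used 90° flip angle, 0.7 s relaxation delay, 0.1 s acquisition and 500 transients, referenced to TFA at −76.55 ppm. Ligand was titrated from concentrated DMSO stocks, keeping DMSO below 1%. Kd came from a one-site fit accounting for ligand depletion.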

[6] = tested on: MM1.S cells; experiment: Cell viability; assay type: cell-based
[7] = tested on: c-Myc; experiment: Western blot of c-Myc levels; assay type: cell-based; settings: MM1.S cells, 6 h
Method in brief: as §1

[8] = target: 5FW-BrdT(1) (Homo sapiens, UniProt Q58F21); experiment: PrOF NMR titration; assay type: binding
Method in brief: as §2

[9] = Stability of DMSO solution over freeze-thaw cycles by ESI-MS; assay type: physicochemical; settings: DMSO solution at −20 °C, several freeze-thaw cycles
[10] = target: 5FW-BPTF (Homo sapiens, UniProt Q12830); experiment: PrOF NMR titration; assay type: binding; settings: non-BET bromodomain BPTF

| Compound | binding by fluorescence anisotropy [1] | effect on p21Cip1 levels [3] | binding behaviour by PrOF NMR [5] | effect on c-Myc levels [7] | other results |
| --- | --- | --- | --- | --- | --- |
| COc1ccc(C2C3=C(COC3=O)Nc3c2c(=O)n(C)c(=O)n3C)cc1 (stereo not drawn) [Compound 3f, 5-(4-Methoxyphenyl)-1,3-dimethyl-5,9-dihydrofuro[3′,4′:5,6]pyrido[2,3-d]pyrimidine-2,4,6(1H,3H,8H)-trione] | inactive | – | – | – | – |
| CCn1c(=O)[nH]c(=O)c2c(-c3ccc(C)cc3)c3c(nc21)COC3=O [Compound 3n, 1-Ethyl-5-(p-tolyl)furo[3′,4′:5,6]pyrido[2,3-d]pyrimidine-2,4,6(1H,3H,8H)-trione] | no binding was observed | – | – | – | binding by fluorescence anisotropy [2]: no binding was observed |
| Cc1ccc(C2C3=C(COC3=O)Nc3c2c(=O)[nH]c(=O)n3CC(F)(F)F)cc1 (stereo not drawn) [Compound 3j, 5-(p-Tolyl)-1-(2,2,2-trifluoroethyl)-5,9-dihydrofuro[3′,4′:5,6]pyrido[2,3-d]pyrimidine-2,4,6(1H,3H,8H)-trione] | – | ineffective in altering c-Myc or p21Cip1 levels | slow to intermediate exchange | ineffective in altering c-Myc or p21Cip1 levels | pIC50 [4]: 5.34; Hill slope [4]: −1.6; growth inhibition activity [6]: lacked growth inhibition activity |
| Cc1ccc(C2C3=C(COC3=O)Nc3c2c(=O)n(C)c(=O)n3C)cc1 (stereo not drawn) [Compound 3e, 1,3-Dimethyl-5-(p-tolyl)-5,9-dihydrofuro[3′,4′:5,6]pyrido[2,3-d]pyrimidine-2,4,6(1H,3H,8H)-trione] | inactive | – | – | – | – |
| CCn1c2c(c(=O)[nH]c1=O)C(c1ccc(C)cc1)C1=C(CN(CCc3ccccc3)C1=O)N2 (stereo not drawn) [Compound 3q, 1-Ethyl-7-phenethyl-5-(p-tolyl)-5,7,8,9-tetrahydro-1H-pyrrolo[3',4':5,6]pyrido[2,3-d]pyrimidine-2,4,6(3H)-trione] | – | concomitant increase in p21Cip1 | – | decreasing c-Myc expression levels | – |
| CCn1c2c(c(=O)[nH]c1=O)C(c1ccc(C)cc1)C1=C(COC1=O)N2 (stereo not drawn) [Compound 3, 1-Ethyl-5-(p-tolyl)-5,9-dihydrofuro[3′,4′:5,6]pyrido[2,3-d]pyrimidine-2,4,6(1H,3H,8H)-trione] | – | ineffective in altering c-Myc or p21Cip1 levels | slow to intermediate exchange | ineffective in altering c-Myc or p21Cip1 levels | Hill slope [4]: −1; binding behaviour by PrOF NMR [8]: slow to intermediate exchange; effect of serum on binding by PrOF NMR ([5]; presence of serum): did not interfere with the binding; growth inhibition activity [6]: lacked growth inhibition activity; stability of dihydropyridine moiety [9]: remains stable; binding by PrOF NMR [10]: does not bind; also recorded: no binding was detected |
| Cc1sc2c(c1C)C(c1ccc(Cl)cc1)=N[C@@H](CC(=O)OC(C)(C)C)c1nnc(C)n1-2 [Compound 2, (+)-JQ1, reference compound] | – | upregulation of p21Cip1 levels | – | dose-dependent reduction of c-Myc levels | – |
| CCn1c2c(c(=O)n(C)c1=O)C(c1ccc(C)cc1)C1=C(COC1=O)N2 (stereo not drawn) [Compound 3m, 1-Ethyl-3-methyl-5-(p-tolyl)-5,9-dihydrofuro[3′,4′:5,6]pyrido[2,3-d]pyrimidine-2,4,6(1H,3H,8H)-trione] | inactive | – | – | – | – |
| CCn1c(N)cc(=O)[nH]c1=O [6-amino-1-ethyluracil, reference compound] | – | – | – | – | ligand efficiency ([5]; from PrOF NMR Kd): 0.39 kcal/mol/non-hydrogen atom |
| CCn1c2c(c(=O)[nH]c1=O)C(c1ccc(C)cc1)C1=C(CN(Cc3ccccc3)C1=O)N2 (stereo not drawn) [Compound 3p, 7-Benzyl-1-ethyl-5-(p-tolyl)-5,7,8,9-tetrahydro-1H-pyrrolo[3',4':5,6]pyrido[2,3-d]pyrimidine-2,4,6(3H)-trione] | – | concomitant increase in p21Cip1 | – | decreasing c-Myc expression levels | – |
| CCn1c2c(c(=O)[nH]c1=O)C(c1ccc(C)cc1)C1=C(CN(CCc3ccc(OC)cc3)C1=O)N2 (stereo not drawn) [Compound 3r, 1-Ethyl-7-(4-methoxyphenethyl)-5-(p-tolyl)-5,7,8,9-tetrahydro-1H-pyrrolo[3',4':5,6]pyrido[2,3-d]pyrimidine-2,4,6(3H)-trione] | – | concomitant increase in p21Cip1 | – | decreasing c-Myc expression levels | – |
| CCn1c2c(c(=O)[nH]c1=O)C(c1ccc(C)cc1)C1=C(CN(CCc3ccc(O)cc3)C1=O)N2 (stereo not drawn) [Compound 3s, 1-Ethyl-7-(4-hydroxyphenethyl)-5-(p-tolyl)-5,7,8,9-tetrahydro-1H-pyrrolo[3',4':5,6]pyrido[2,3-d]pyrimidine-2,4,6(3H)-trione] | – | concomitant increase in p21Cip1 | slow exchange | decreasing c-Myc expression levels | – |
| O=C1COC(=O)C1 [tetronic acid, reference compound] | – | – | No binding was observed | – | – |

Reference: publication PMC5558211 (Journal of medicinal chemistry, 2017)
